According to paper PMC8286830 (Biochemical Journal, 2021):
Entries after “also recorded” stand apart in the source; their conditions may differ.

How the values were obtained:
EoCEN = conditions: addition of XPC peptide; cited from earlier work
TgCEN1 [1] = test: Turbidimetry at 340 nm, TgCEN1 self-assembly; format: physicochemical, Toxoplasma gondii; conditions: increasing ANS concentrations, 1 mM CaCl2, 20 mM KCl, pH 7.5, 37°C
Summary of the method: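 Full-length protein (E. coli Rosetta) at 20 µM in 20 mM Tris–HCl, 20 mM KCl pH 7.5, 37°C, A340 recorded versus time. Run with 1 mM CaCl2, with 1 mM EGTA, or with EGTA added to Ca2+-saturated protein. Ca2+ series 5–2000 µM, read at 25 min versus metal/protein ratio. Also varied: temperature 4–45°C, protein 5–50 µM, KCl 0–150 mM, and 600 µM ANS.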

TgCEN1 [2] = test: DLS particle size of TgCEN1; format: physicochemical, Toxoplasma gondii; conditions: 600 µM ANS, 1 mM CaCl2, 20 mM Tris–HCl, 20 mM KCl pH 7.5, 37°C
C-TgCEN1 [3] = target: T1, C-TgCEN1 (Toxoplasma gondii, UniProt A0A125YHX7); test: DLS particle size of C-TgCEN1; format: physicochemical
Summary of the method: (§1)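 Domains produced in E. coli Rosetta: N-domain residues 1–94 and C-domain 95–169. […] 10 µM protein in 20 mM Tris–HCl pH 7.5, 1 mM CaCl2, at selected KCl concentrations or with 600 µM ANS. Samples centrifuged at 21 000 g for ≥30 min; filtered buffers. Hydrodynamic diameter reported as number distribution (633 nm laser, 173°).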

N-TgCEN1 = test: DLS particle size of N-TgCEN1; format: physicochemical, Toxoplasma gondii; conditions: 600 µM ANS, 10 µM N-TgCEN1, 1 mM CaCl2
Summary of the method: as §1

[4] = Far-UV CD of the substance alone; format: physicochemical; conditions: 20 µM, aqueous solution, 50 mM Tris–HCl, 150 mM KCl pH 7.5, 25°C
Summary of the method: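 Synthetic peptide (>90% HPLC purity, mass confirmed by ESI-MS), quantified by ε280 = 5500 M−1 cm−1, at 20 µM. Buffer: 50 mM Tris–HCl, 150 mM KCl pH 7.5, 0.5 mM DTT with 5 mM CaCl2 or EGTA. Spectra 200–250 nm, 0.1 cm cell, 25°C, average of five accumulations, buffer spectrum subtracted.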

C-TgCEN1 [5] = target: T1, C-TgCEN1; test: Turbidimetry at 340 nm, C-TgCEN1; format: physicochemical; conditions: 20 µM, 1 mM CaCl2, 20 mM KCl pH 7.5, 37°C
Summary of the method: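 Recombinant N-domain (1–94) or C-domain (95–169), Ni-affinity purified. A340 followed over time in a 1 cm cuvette. Standard conditions: 20 µM protein, 20 mM Tris–HCl, 20 mM KCl pH 7.5, 1 mM CaCl2, 37°C. Conditions also varied: CaCl2 0–2 mM, temperature 4–45°C, protein 5–50 µM, KCl 0–150 mM, or 600 µM ANS added.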

Δ21TgCEN1 [6] = target: T2, Δ21TgCEN1 (Toxoplasma gondii, UniProt A0A125YHX7); test: Turbidimetry at 340 nm, Δ21TgCEN1; format: physicochemical; conditions: 20 µM Δ21TgCEN1 + 50 µM N21, 1 mM CaCl2, 20 mM KCl pH 7.5, 37°C
T2 sequence (A0A125YHX7 22-169): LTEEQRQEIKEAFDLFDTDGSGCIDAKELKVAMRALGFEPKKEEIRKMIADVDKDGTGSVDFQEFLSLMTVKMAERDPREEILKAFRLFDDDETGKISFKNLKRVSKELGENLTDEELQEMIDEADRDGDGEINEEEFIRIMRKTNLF
Summary of the method: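 Construct lacking residues 1–21 (E. coli Rosetta) at 20 µM in 20 mM Tris–HCl, 20 mM KCl pH 7.5, 1 mM CaCl2, 37°C. A340 followed over time, before and after adding 50 µM synthetic N-terminal peptide (residues 1–21). Peptide alone with CaCl2 run as a control trace.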

[7] = Turbidimetry at 340 nm, N21 peptide alone; format: physicochemical; conditions: 1 mM CaCl2, 20 mM Tris–HCl, 20 mM KCl pH 7.5, 37°C, turbidity at 340 nm
Summary of the method: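 Synthetic N21 peptide (>90% HPLC purity, mass confirmed by ESI-MS) alone with 1 mM CaCl2 in 20 mM Tris–HCl, 20 mM KCl pH 7.5 at 37°C. Absorbance at 340 nm recorded over time in 1 cm quartz cuvettes.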

Δ21TgCEN1 [8] = target: T2, Δ21TgCEN1; test: DLS particle size / count rate of Δ21TgCEN1; format: physicochemical; conditions: 50 µM N21, 1 mM CaCl2
Summary of the method: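 Recombinant tag-free Δ21TgCEN1 from E. coli Rosetta (Ni affinity, TEV cleavage). For DLS, 10 µM protein in 20 mM Tris–HCl, 20 mM KCl pH 7.5 with 1 mM CaCl2 at 37°C was spun at 21 000 g for ≥30 min, then measured before and after adding 50 µM N21 peptide. Diameter was reported as number distribution. In parallel, A340 turbidity of 20 µM protein was followed over time.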

[9] = 600 µM ANS, 10 µM C-TgCEN1, 1 mM CaCl2

In the case of “XPC peptide: XPC peptide added to centrin from Euplotes octocarinatus (EoCEN), cited ref 43 (NWKLLAKGLLIRERLKR)”, the “effect on protein aggregates” value (EoCEN) is given as “dissociation of protein aggregates”.

For `O=S(=O)(O)c1cccc2cccc(Nc3ccccc3)c12` [ANS, 1-anilino-8-naphthalenesulphonic acid, reference compound], the “TgCEN1 final turbidity at 340 nm with ANS” value (TgCEN1 [1]) was “decreased at increasing ANS concentrations; also recorded: only partially quenched the aggregation process”, the “hydrodynamic diameter of TgCEN1 particles with ANS” value (TgCEN1 [2]) was ~238 nm and the “diameter of new species of C-TgCEN1 with ANS (larger)” value (C-TgCEN1 [3]; [9]) was 35 ± 1 nm. For the same compound, the “diameter of new species of C-TgCEN1 with ANS (smaller)” value (C-TgCEN1 [3]; [9]) was 7.96 ± 0.01 nm and the “effect of ANS on association of N-TgCEN1” value (N-TgCEN1) was “no effect”.

In the case of “C-TgCEN1: C-terminal domain of TgCEN1, 95–169 aa”, the “far-UV CD conformation alone” value [4] was “well-folded”, the particle diameter (C-TgCEN1 [3]; 10 µM, 1 mM CaCl2, 20 mM Tris–HCl, 20 mM KCl pH 7.5) was 311 ± 1 nm and the “DLS profile vs salt” value (C-TgCEN1 [3]; 10 µM, selected KCl concentrations, 1 mM CaCl2) was “only small changes in the DLS profiles”. For the same compound, the “turbidity at 340 nm” value (C-TgCEN1 [5]) was “no turbidity changes at 340 nm”.

For 1-MHSRKGASSLPRGRGAGKKTE-21 [N21], the “Δ21TgCEN1 light scattering at 340 nm with N21” value (Δ21TgCEN1 [6]) was “an increase in the light scattering at 340 nm”, the “Ca^2+-induced aggregation of peptide alone” value [7] was “did not aggregate upon addition of Ca^2+ in solution” and the “DLS count rate of Δ21TgCEN1 with N21” value (Δ21TgCEN1 [8]) was “increase”.
